Test [1] concerns Rattus norvegicus. Nature of the test: Wound healing activity in po dosed Swiss albino rat dead space wound model assessed as skin breaking strength after 10 days. The test is classed as functional. The essentials: (§1)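 Oral dosing by feeding tube of a 4 mg/mL suspension in 1% (w/v) Tween-80, prepared fresh. Ten groups of four animals: untreated control, a 0.2% (w/w) nitrofurazone ointment reference, and eight test groups. Granulation tissue was weighed wet and dry, and its breaking strength was measured. Values are mean ± SE of 4 animals, analysed by one-way ANOVA with Tukey's test against control.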

Test [2] has as its system Rattus norvegicus. Nature of the test: Wound healing activity in po dosed Swiss albino rat dead space wound model assessed as dry weight of granulation tissue per 100 gm after 24 hrs. The test is classed as functional. The essentials:
as §1

Test [3] deals with Rattus norvegicus. Nature of the test: Wound healing activity in po dosed Swiss albino rat dead space wound model assessed as wet weight of granulation tissue per 100 gm after 24 hrs. The test is classed as functional. Put shortly:
as §1

In test [4] the test system is Rattus norvegicus. Nature of the test: Wound healing activity in po dosed Swiss albino rat incision wound model assessed as skin breaking strength after 10 days. The test is classed as functional.
For test [5], the system named is Rattus norvegicus. Nature of the test: Wound healing activity in po dosed Swiss albino rat dead space wound model assessed as granuloma epithelialization and collagenation. The test is classed as functional, organism-based.
Test [6] has as its system Rattus norvegicus. Nature of the test: Wound healing activity in po dosed Swiss albino rat incision wound model assessed as increase in dry weight of granulation tissue after 24 hrs. The test is classed as functional, organism-based.
In test [7] the test system is Rattus norvegicus. Nature of the test: Wound healing activity in po dosed Swiss albino rat incision wound model assessed as increase in wet weight of granulation tissue after 24 hrs. The test is classed as functional, organism-based.

The source made the active and inactive calls. No cut-off for these calls is given here.

With `COc1ccc(C(=O)c2ccc(OCC(=O)N3CCC(CCCC4CCN(C(=O)Nc5ccc(Cl)cc5Cl)CC4)CC3)cc2)c(OC)c1`, the Activity in the test with Rattus norvegicus [1] is reported as 361.6 g; in the test on Rattus norvegicus [2] it was 17.81 mg; with Rattus norvegicus [3], 79 mg; in the test on Rattus norvegicus [4], 445.12 g.

Consider `NC(=O)N/N=C/c1ccc([N+](=O)[O-])o1` [NITROFURAZONE], for which the Activity with Rattus norvegicus [4] was determined as 875 g.

For the compound `COc1ccc(NC(=O)N2CCC(CCCC3CCN(C(=O)COc4ccc(C(=O)c5ccc(OC)cc5OC)cc4)CC3)CC2)cc1`, the Activity with Rattus norvegicus [1] amounted to 414.19 g; in the test on Rattus norvegicus [2], 21.59 mg; in the test with Rattus norvegicus [3], 112.48 mg; in the test with Rattus norvegicus [4] it was 503.89 g.

On to `COc1ccc(C(=O)c2ccc(OCC(=O)N3CCC(CCCC4CCN(C(=S)Nc5ccc(Cl)cc5Cl)CC4)CC3)cc2)c(OC)c1`, for which the Activity turned out to be 619.15 g in the test with Rattus norvegicus [1], 21.02 mg in the test with Rattus norvegicus [2], 88.02 mg in the test with Rattus norvegicus [3] and 612.5 g with Rattus norvegicus [4].

Take `COc1ccc(C(=O)c2ccc(OCC(=O)N3CCC(CCCC4CCN(C(=O)Nc5ccc(F)cc5)CC4)CC3)cc2)c(OC)c1`: the Activity in the test with Rattus norvegicus [1] amounted to 451.6 g; with Rattus norvegicus [2], 17.8 mg; in the test on Rattus norvegicus [3] it was 91.31 mg; in the test with Rattus norvegicus [4], 552.06 g.

In the case of `COc1ccc(C(=O)c2ccc(OCC(=O)N3CCC(CCCC4CCN(C(=O)Nc5ccccc5Cl)CC4)CC3)cc2)c(OC)c1`, the Activity came out at 541.82 g with Rattus norvegicus [1], 21.01 mg in the test on Rattus norvegicus [2], 104.85 mg in the test on Rattus norvegicus [3] and 605.49 g in the test on Rattus norvegicus [4]. Also, in the test with Rattus norvegicus [5], the result was Active.

Take `COc1ccc(C(=O)c2ccc(OCC(=O)N3CCC(CCCC4CCN(C(=S)Nc5ccc(F)cc5)CC4)CC3)cc2)c(OC)c1`: the Activity in the test with Rattus norvegicus [1] was 645.69 g; in the test with Rattus norvegicus [2], 26.27 mg; with Rattus norvegicus [3] it was 122.94 mg; with Rattus norvegicus [4], 760.88 g. For the same compound, the result with Rattus norvegicus [5], with Rattus norvegicus [6] and in the test on Rattus norvegicus [7] was Active.

For the compound `COc1ccc(C(=O)c2ccc(OCC(=O)N3CCC(CCCC4CCN(C(=S)Nc5ccccc5Cl)CC4)CC3)cc2)c(OC)c1`, the Activity with Rattus norvegicus [1] is recorded as 623.25 g; in the test with Rattus norvegicus [2] it was 26.04 mg; in the test with Rattus norvegicus [3], 134.79 mg; with Rattus norvegicus [4], 748.38 g. The result in the test on Rattus norvegicus [5], in the test with Rattus norvegicus [6] and with Rattus norvegicus [7] was Active.

`COc1ccc(NC(=S)N2CCC(CCCC3CCN(C(=O)COc4ccc(C(=O)c5ccc(OC)cc5OC)cc4)CC3)CC2)cc1`: the Activity with Rattus norvegicus [1] was determined as 355.42 g; with Rattus norvegicus [2], 12.36 mg; in the test with Rattus norvegicus [3], 80.54 mg; in the test with Rattus norvegicus [4], 675 g.

These data come from ChEMBL document CHEMBL1153585, “Evaluation of in vivo wound-healing potential of 2-[4-(2,4-dimethoxy-benzoyl)-phenoxy]-1-[4-(3-piperidin-4-yl-propyl)-piperidin-1-yl]-ethanone derivatives” (2009).
